{
  "source": "ChEMBL document CHEMBL3098075",
  "about": "“Lipoic acid analogs with enhanced pharmacological activity” (2014)",
  "note": "Residues, ends and D or L forms follow the SMILES beside them.",
  "data": [
    {"test_system": "Rattus norvegicus", "assay": "Cardioprotective activity in Sprague-Dawley rat model of myocardial ischemia-reperfusion injury assessed as reduction in MI/AR ratio at 1 to 10 mg/kg, iv bolus administered 15 mins prior to 30 mins LCX ligation by TTC staining-based fluorescence microscopy relative to placebo control", "format": "functional, Myocardium", "parameters": "scale not given: the % may be the effect or the level left", "details": "dose mg/kg 1-10", "outline": "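Anaesthetised animals underwent thoracotomy and pericardotomy, then LCX coronary ligation for 30 min followed by reperfusion. Agent was given in isotonic saline (pH-neutralised with NaOH, 285 mOsm), 1 mL/kg, before ligation. Fluorescent microspheres injected into the LV cavity during ischemia marked the area at risk. Hearts were excised after 24 h and cut into five 2 mm slices stained with 1% TTC. The MI/AR ratio was compared with placebo by Student's t-test.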", "units": {"Activity": "%"}, "values": [
      {"compound": "O=C(CCCC[C@@H]1CCSS1)N[C@@H](Cc1ccc(C(=O)O)cc1)C(=O)O", "Activity": 26},
      {"compound": "O=C(CCCC[C@@H]1CCSS1)N[C@@H](Cc1ccc(O)cc1)C(=O)O", "Activity": 29},
      {"compound": "O=C(CCCC[C@@H]1CCSS1)N[C@@H](CS(=O)(=O)O)C(=O)O", "Activity": 30},
      {"compound": "O=C(CCCC[C@@H]1CCSS1)Nc1ccc(C(=O)O)cc1", "Activity": 22},
      {"compound": "C[C@H](NC(=O)[C@H](Cc1ccc(O)cc1)NC(=O)CCCC[C@@H]1CCSS1)C(=O)O", "Activity": 31},
      {"compound": "O=C(CCCC[C@@H]1CCSS1)Nc1cccc(S(=O)(=O)O)c1", "Activity": 33},
      {"compound": "O=C(CCCC[C@@H]1CCSS1)Nc1ccc(S(=O)(=O)O)cc1", "Activity": 44},
      {"compound": "O=C(CCCC[C@@H]1CCSS1)NC(CF)C(=O)O", "note": "(some centres undefined)", "Activity": 10},
      {"compound": "O=C(CCCC[C@@H]1CCSS1)NCCOP(=O)(O)O", "Activity": 47},
      {"compound": "O=C(O)CCNC(=O)CCCC[C@@H]1CCSS1", "Activity": 39},
      {"compound": "O=C(CCCC[C@@H]1CCSS1)NCCOS(=O)(=O)O", "Activity": 30},
      {"compound": "Ac-EAEAEGA-OH", "Activity": 17},
      {"compound": "CC(=O)N[C@@H](CCC(=O)O)C(=O)N[C@@H](C)C(=O)N[C@@H](CCC(=O)O)C(=O)N[C@@H](C)C(=O)O", "note": "(Ac-EAEA-OH)", "Activity": 23},
      {"compound": "O=C(O)CC[C@H](NC(=O)CCCC[C@@H]1CCSS1)C(=O)O", "Activity": 33},
      {"compound": "O=C(CCCC[C@@H]1CCSS1)NCCS(=O)(=O)O", "Activity": 45},
      {"compound": "CC(=O)N[C@@H](CCC(=O)O)C(=O)N[C@@H](C)C(=O)O", "note": "(Ac-Glu-Ala-OH)", "Activity": 23},
      {"compound": "O=C(CCCC[C@@H]1CCSS1)NCCP(=O)(O)O", "Activity": 53},
      {"compound": "C[C@H](NC(=O)[C@H](CCC(=O)O)NC(=O)CCCC[C@@H]1CCSS1)C(=O)O", "note": "[CMX-2043]", "Activity": 31},
      {"compound": "C[C@H](NC(=O)CCCC[C@@H]1CCSS1)C(=O)N[C@@H](CCC(=O)O)C(=O)O", "Activity": 24},
      {"compound": "NC(=O)CC[C@H](NC(=O)CCCC[C@@H]1CCSS1)C(=O)NCC(=O)O", "Activity": 17},
      {"compound": "O=C(O)CNC(=O)[C@H](CC(=O)O)NC(=O)CCCC[C@@H]1CCSS1", "Activity": 28},
      {"compound": "O=C(O)CC[C@H](NC(=O)CCCC[C@@H]1CCSS1)C(=O)NCCS(=O)(=O)O", "Activity": 33},
      {"compound": "O=C(O)CCCC[C@@H]1CCSS1", "note": "[THIOCTIC ACID]", "Activity": 19},
      {"compound": "O=C(O)CN(CC(=O)O)C(=O)CCCC[C@@H]1CCSS1", "Activity": 21}
    ]}
  ]
}
